Reference: PMC12530853 (RSC Advances, 2025)
≈ marks a conversion by molar mass, not a printed value.

Columns and labels:
C. albicans ATCC 10231 = assay: Minimum inhibitory concentration; type: cell-based; conditions: Candida albicans, ATCC10231, read-out: Minimum inhibitory concentration (MIC) C. albicans ATCC 10231
Procedure, shortened: (§1)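 Exponential-phase yeast were washed three times in PBS and suspended at 1 × 10^3 CFU/mL in RPMI 1640. Test compound and fluconazole comparator were twofold serially diluted in microplates, each concentration in triplicate wells. Growth was read as OD600, from which the MIC was determined.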

C. albicans ATCC 14053 = assay: Minimum inhibitory concentration; type: cell-based; conditions: Candida albicans, ATCC14053, read-out: Minimum inhibitory concentration (MIC) C. albicans ATCC 14053
Procedure, shortened: as §1

C. albicans ATCC 90028 = assay: Activity against additional fungal strains; type: cell-based; conditions: Table 2; no quantity or unit printed
Procedure, shortened: (§2)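 Fungi in exponential phase were washed three times in PBS and resuspended at 1 × 10^3 CFU mL−1 in RPMI 1640. Test compound and fluconazole were serially diluted twofold in 96-well plates, in triplicate wells per concentration. MIC was derived from OD600 readings.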

C. albicans ATCC 24433 = assay: Activity against additional fungal strains; type: cell-based; conditions: Table 2; no quantity or unit printed
Procedure, shortened: as §2

F. solani 52628 = assay: Activity against additional fungal strains; type: cell-based; conditions: Table 2; no quantity or unit printed
Procedure, shortened: as §2

F. solani 46492 = assay: Activity against additional fungal strains; type: cell-based; conditions: Table 2; no quantity or unit printed
Procedure, shortened: as §2

[1] = tested on: A. brasiliensis TCC 16404; assay: Activity against additional fungal strains; type: cell-based; conditions: Table 2; no quantity or unit printed
Procedure, shortened: as §2

FO MYA 3461 = assay: Activity against additional fungal strains; type: cell-based; conditions: Table 2; no quantity or unit printed
Procedure, shortened: as §2

Candida albicans = conditions: lack of antifungal activity; cited from earlier work

SMILES | MIC (C. albicans ATCC 10231) [µg/mL] | MIC (C. albicans ATCC 14053) [µg/mL] | other results
Clc1ccc(C=Nc2ncn[nH]2)cc1 [3g, 1-(4-Chlorophenyl)-N-(1H-1,2,4-triazol-5-yl)methanimine] | > 256 | > 256 | 
C(=Nc1ncn[nH]1)c1ccncc1 [3h, 1-(Pyridin-4-yl)-N-(1H-1,2,4-triazol-5-yl)methanimine] | > 256 | > 256 | 
O=[N+]([O-])c1ccc(C=Nc2ncn[nH]2)cc1 [3i, 1-(4-Nitrophenyl)-N-(1H-1,2,4-triazol-5-yl)methanimine] | 128 (≈ 589 µM) | 128 (≈ 589 µM) | 
COc1ccc(C=Nc2ncn[nH]2)cc1 [3j, 1-(4-Methoxyphenyl)-N-(1H-1,2,4-triazol-5-yl)methanimine] | > 256 | > 256 | 
Oc1ccc(C=Nc2ncn[nH]2)cc1 [3k, 4-{[(1H-1,2,4-Triazol-5-yl)imino]methyl}phenol] | > 256 | > 256 | 
O=C(O)c1ccc(C=Nc2ncn[nH]2)cc1 [3l, 4-{[(1H-1,2,4-Triazol-5-yl)imino]methyl}benzoic acid] | > 256 | > 256 | 
C[C@@H]1C/C=C/C=C/C=C/C=C/[C@H](O[C@@H]2O[C@H](C)[C@@H](O)[C@H](N)[C@@H]2O)C[C@@H]2O[C@](O)(C[C@@H](O)C[C@H]3O[C@@H]3/C=C/C(=O)O1)C[C@H](O)[C@H]2C(=O)O [Natamycin, reference compound] | 8 (≈ 12 µM) | 8 (≈ 12 µM) | Interaction against varied fungal strains: C. albicans ATCC 90028 (C. albicans ATCC 90028): 8; Interaction against varied fungal strains: C. albicans ATCC 24433 (C. albicans ATCC 24433): 8; Interaction against varied fungal strains: F. solani 52628 (F. solani 52628): 8; Interaction against varied fungal strains: F. solani 46492 (F. solani 46492): 8; Interaction against varied fungal strains: A. brasiliensis TCC 16404 [1]: 8; Interaction against varied fungal strains: FO MYA 3461 (FO MYA 3461): 8
O=C(NC[C@@H](c1ccccc1)n1ccnc1)c1ccc(-c2ccc(Cl)cc2)cc1 [VID400] |  |  | MIC against Candida albicans (Candida albicans): > 128 µg/mL
